Compound activity as filed in PubChem.
Only some compounds are listed: those with a hit (about 1.9% of all), similar ones and a draw of the others.
M4 ag = human M4 muscarinic receptor agonists, primary screen, CHO-K1 cells, Fluo-8 calcium fluorescence | Muscarinic acetylcholine receptor M4 (Homo sapiens), P08173 | CHO-K1 hM4/Gqi5; vehicle 0%, full acetylcholine response 100% | activation, % at 3 µM | hit rate 0.14% among 360,000;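 active means activation above the run mean over all test wells plus 3 SD, cut at about 32% in these data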;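 further: peak over basal fluorescence ratio per well then scaled between controls; 0% = DMSO wells and 100% = acetylcholine at EC100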
Target sequence (P08173 whole entry, looked up): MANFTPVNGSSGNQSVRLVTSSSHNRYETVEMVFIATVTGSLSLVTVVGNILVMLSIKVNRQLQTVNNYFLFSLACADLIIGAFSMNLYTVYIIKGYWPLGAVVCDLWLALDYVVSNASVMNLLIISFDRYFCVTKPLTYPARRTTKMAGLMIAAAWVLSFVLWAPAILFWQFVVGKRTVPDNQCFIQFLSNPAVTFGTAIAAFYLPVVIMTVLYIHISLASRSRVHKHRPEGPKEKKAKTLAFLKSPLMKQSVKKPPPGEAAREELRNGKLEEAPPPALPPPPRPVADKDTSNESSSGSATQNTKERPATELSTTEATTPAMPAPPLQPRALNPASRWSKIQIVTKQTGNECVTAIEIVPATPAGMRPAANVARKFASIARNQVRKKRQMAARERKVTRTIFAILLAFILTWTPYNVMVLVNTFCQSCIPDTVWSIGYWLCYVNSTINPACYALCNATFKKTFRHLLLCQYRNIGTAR
CHRM4 antagonist = human M4 muscarinic receptor antagonists, primary screen, CHO cells, Fluo-8 calcium fluorescence. CHO-hM4 cells, ACh EC80. inhibition, % at 3 µM. hit rate 0.73% among 360,000;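 active means inhibition above its plate's cutoff, the mean inhibition of sample wells plus 3 SD, cut at about 27% in these data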;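 further: 0% = acetylcholine EC80 with DMSO and 100% = DMSO without agonist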
CHRM5 antagonist = human M5 muscarinic receptor antagonists, primary screen, CHO cells, Fluo-8 calcium fluorescence; AID 624040, 2012; hit rate 0.59% among 360,000; Muscarinic acetylcholine receptor M5 (Homo sapiens), P08912; CHO-hM5 cells, ACh EC80; inhibition, % at 3 µM;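 active means inhibition above a per-plate cutoff, the mean of that plate's test compounds plus 3 SD, cut at about 27% in these data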;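 further: 0% = acetylcholine EC80 with DMSO and 100% = DMSO without agonist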
M5 PAM = human M5 muscarinic receptor positive allosteric modulators, primary screen, CHO-K1 cells, Fluo-8 calcium fluorescence | AID 624038, 2012 | CHO-K1 hM5, ACh EC20 PAM; 0% = ACh EC20, 100% = ACh EC100 | hit rate 0.3% among 360,000 | activation, % at 3 µM | Muscarinic acetylcholine receptor M5 (Homo sapiens), P08912;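 active means activation above the run cutoff, the mean activation of all test compounds plus 3 SD, cut at about 18% in these data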
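system = human M5 receptor in CHO-K1 cells | compound = one concentration, 3 µM final (nominal) | schedule = Post-acetylcholine fluorescence recording 140 s | signal = Fluo-8 calcium dye fluorescence, kinetic read | benchmarks = low control EC20 acetylcholine (0%), high control EC100 acetylcholine (100%) | repeats = singlicate, one well per test compound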
CHRM4 PAM = human M4 muscarinic receptor positive allosteric modulators, primary screen, CHO-K1 cells, Fluo-8 calcium fluorescence; AID 624126, 2012; Muscarinic acetylcholine receptor M4 (Homo sapiens), P08173; hit rate 0.4% among 360,000; activation, % at 3 µM; CHO-K1 hM4/Gqi5, ACh EC20; 0% = ACh EC20, 100% = maximal ACh;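 active means activation above its plate's cutoff, the mean activation of sample wells plus 3 SD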
M5 ag = human M5 muscarinic receptor agonists, primary screen, CHO-K1 cells, Fluo-8 calcium fluorescence. Muscarinic acetylcholine receptor M5 (Homo sapiens), P08912. CHO-K1 hM5 cells; 0% DMSO wells, 100% maximal acetylcholine response. activation, % at 3 µM. hit rate 0.19% among 360,000;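 active means activation above the run's mean over test compounds plus 3 SD, cut at about 23% in these data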;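 further: signal is peak over basal fluorescence ratio across the kinetic read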
Active calls of the source: *.

Screening CSc1ccc(CN2CCC(Oc3ccc(C(=O)N4CCCC4)cc3)CC2)cc1 returned M4 ag 0, CHRM4 antagonist 29*, CHRM5 antagonist 8, M5 PAM -8, CHRM4 PAM -19 and M5 ag -9.
`O=C(NC1CC1)c1cccc2c1C(=O)c1ccc(N3CCC(Cc4ccccc4)CC3)cc1S2(=O)=O` gave M4 ag 26, CHRM4 antagonist 27*, CHRM5 antagonist 24, M5 PAM -16, CHRM4 PAM -10 and M5 ag 15.
For COc1ccccc1CNc1nc(NCC2CC2)nc2ccsc12 the results were M4 ag 20, CHRM4 antagonist -6, CHRM5 antagonist 7, M5 PAM -13, CHRM4 PAM -7 and M5 ag 2.
Screening COc1ccc(NC(=O)c2cn(-c3ccccc3)nc2-c2ccncc2)cc1 returned M4 ag 3, CHRM4 antagonist 1, CHRM5 antagonist 5, M5 PAM -7, CHRM4 PAM 0 and M5 ag -4.
CC(NC(=O)Nc1ccc([N+](=O)[O-])cc1)C(c1ccccc1)N1CCOCC1 (stereo not given) was read as M4 ag 76*, CHRM4 antagonist -4, CHRM5 antagonist 3, M5 PAM -8, CHRM4 PAM 0 and M5 ag 31*.
COC(=O)C[C@@H]1C=C[C@H](NC(=O)Nc2ccc(OC)cc2)[C@@H](CO)O1 was read as M4 ag 1, CHRM4 antagonist -7, CHRM5 antagonist -4, M5 PAM 5, CHRM4 PAM 10 and M5 ag 2.
`COc1cc(C#Cc2c(-c3cncn3C)n(C)c3ccc(-c4cnc(N5CCOCC5)nc4)cc23)cc(OC)c1` gave M4 ag 2, CHRM4 antagonist -4, CHRM5 antagonist 6, M5 PAM -3, CHRM4 PAM 21 and M5 ag 2.
Cc1ccc(C)c(NC(=O)C(NCC(C)(C)N2CCOCC2)c2ccccc2)c1 (stereo not given) was read as M4 ag 1, CHRM4 antagonist 76*, CHRM5 antagonist 13, M5 PAM -35, CHRM4 PAM -26 and M5 ag -17.
Screening CCCCn1c(N)c(N(CCC(C)C)C(=O)C(C)N2C(=O)c3ccccc3C2=O)c(=O)[nH]c1=O (stereo not given) returned M4 ag 0, CHRM4 antagonist -21, CHRM5 antagonist 4, M5 PAM 1, CHRM4 PAM 22* and M5 ag -1.
C=CCn1c(C)c(C(C)=O)c(N2CCN(c3ccccc3)CC2)nc1=S was read as M4 ag 1, CHRM4 antagonist 30*, CHRM5 antagonist 5, M5 PAM -13, CHRM4 PAM -21 and M5 ag -7.
`Cc1ccnc2nc(C(=O)Nc3nccs3)nn12` gave M4 ag 2, CHRM4 antagonist -5, CHRM5 antagonist -2, M5 PAM -3, CHRM4 PAM 13 and M5 ag -3.
COc1cc(CN2C[C@@H](CO)O[C@@H](n3cnc4c(N5CCOCC5)ncnc43)C2)cc(OC)c1OC was read as M4 ag 1, CHRM4 antagonist -7, CHRM5 antagonist -1, M5 PAM -3, CHRM4 PAM 1 and M5 ag 1.
`NC(=O)c1ccsc1NC(=O)COC(=O)CSc1ccc(Cl)cc1` gave M4 ag 16, CHRM4 antagonist 16, CHRM5 antagonist 32*, M5 PAM -20, CHRM4 PAM -18 and M5 ag 4.
For Cc1cc(C)c(C)c(S(=O)(=O)N2CCNC(=O)C2)c1C the results were M4 ag 1, CHRM4 antagonist -10, CHRM5 antagonist 8, M5 PAM -3, CHRM4 PAM 2 and M5 ag 1.
COc1ccc(C2Oc3ccccc3N2C(C)=O)cc1 (stereo not given) was read as M4 ag 1, CHRM4 antagonist 31*, CHRM5 antagonist 11, M5 PAM 1, CHRM4 PAM -1 and M5 ag -2.
`CC1CCC(C(C)C)C(OC(=O)C[n+]2cc(-c3ccc(Cl)cc3)n3c2CCCCC3)C1` (stereo not given) gave M4 ag 2, CHRM4 antagonist 19, CHRM5 antagonist 75*, M5 PAM -16, CHRM4 PAM -15 and M5 ag -9.
For CN(C(=O)COc1ccccc1C(=O)NCCOc1ccccc1)c1ccccc1 the results were M4 ag 24, CHRM4 antagonist 60*, CHRM5 antagonist 43*, M5 PAM -19, CHRM4 PAM -39 and M5 ag 3.
For CCn1c(SCC(=O)c2cc(OC)ccc2OC)nnc1-c1ccncc1 the results were M4 ag -1, CHRM4 antagonist 10, CHRM5 antagonist 1, M5 PAM 4, CHRM4 PAM 2 and M5 ag 2.
C=CC[C@@H](CC(=O)N(CCO)Cc1ccccc1)C(=O)NC[C@H](OC(=O)[C@@H](CC=C)Cc1ccc(F)cc1)c1ccccc1 was read as M4 ag 27, CHRM4 antagonist 30*, CHRM5 antagonist 13, M5 PAM -39, CHRM4 PAM -10 and M5 ag 1.
For CN(C(=O)CCNC(=O)Cn1cnc2ccccc2c1=O)c1ccc(Br)cc1 the results were M4 ag 1, CHRM4 antagonist 9, CHRM5 antagonist 6, M5 PAM 0, CHRM4 PAM -4 and M5 ag 0.
Screening CCNc1ccc(C(=O)OCC(=O)NCCN2C(=O)CSC2=O)cc1[N+](=O)[O-] returned M4 ag 3, CHRM4 antagonist -8, CHRM5 antagonist -10, M5 PAM 22*, CHRM4 PAM 6 and M5 ag 5.
Screening COC(=O)[C@]12CCCCC=C1N(Cc1ccco1)C(=O)[C@H](CC(=O)N1CCCCC1)C2 returned M4 ag 8, CHRM4 antagonist 3, CHRM5 antagonist -2, M5 PAM -4, CHRM4 PAM -3 and M5 ag 4.
CCOC(=O)c1ccc(-c2ccc3ncnc(NCc4csc(C)n4)c3c2)o1 was read as M4 ag 9, CHRM4 antagonist -2, CHRM5 antagonist 7, M5 PAM -5, CHRM4 PAM -5 and M5 ag 2.
For O=C(NCc1ccc(F)cc1)C1CC(=O)N(CCc2ccccc2)C1 (stereo not given) the results were M4 ag 3, CHRM4 antagonist 15, CHRM5 antagonist 6, M5 PAM 19*, CHRM4 PAM -3 and M5 ag 0.
Screening CCOC(=O)Cn1c(=N)n(CCOc2ccc3ccccc3c2)c2ccccc21 returned M4 ag 39*, CHRM4 antagonist 9, CHRM5 antagonist 10, M5 PAM -21, CHRM4 PAM -9 and M5 ag 6.
